What all share (format): functional
Experiment [1] concerns Rattus norvegicus. In words: Suppression of cumulative food intake in rat at 1 mg/kg, po after 13 days relative to control. An outline of the steps:
(§1)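 Chronic study in diet-induced obese rats with daily oral dosing at 1 mg/kg (for some compounds 0.1 and 0.3 mg/kg as well). Body weight change and cumulative food intake suppression were measured relative to vehicle. The 14-day study ended 18 h after the day-14 dose; one study ended on day 13.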

In experiment [2] the test system is Rattus norvegicus. In words: Reduction of body weight in DIO rat assessed as weight change at 1 mg/kg, po daily measured 18 hrs post dose on day 13. Also on record: scale not given: the % may be the effect or the level left. In outline: as §1
Experiment [3] relates to Rattus norvegicus. In words: Reduction of body weight in rat at 1 mg/kg, po after 13 days relative to control. Also on record: scale not given: the % may be the effect or the level left. An outline of the steps: as §1

In the case of `C[C@H](NC(=O)C(C)(C)Oc1ccc(C(F)(F)F)cn1)[C@@H](Cc1ccc(Cl)cc1)c1cccc(C#N)c1` [TARANABANT], the Activity with Rattus norvegicus [1] was 21%; in the experiment with Rattus norvegicus [2], 6%; in the experiment with Rattus norvegicus [3], 6%.

The values above are taken from ChEMBL document CHEMBL1156265, “Furo[2,3-b]pyridine-based cannabinoid-1 receptor inverse agonists: synthesis and biological evaluation. Part 1” (Bioorg Med Chem Lett, 2010).
